Experimental data pooled from the literature.
Protocols differ between the studies behind these lines. pIC50: −log10 of the molar value.
Target: Cytochrome P450 2D6 (CYP2D6, Homo sapiens, UniProt P10635)
Read-out: enzyme activity
Action: inhibitor

`CCOC(=O)C1CCN(C(=O)c2ccc(N(CC)Cc3cnc4nc(N)nc(N)c4n3)cc2)CC1` gave a pIC50 of 4.29 (luciferase).
With `COc1ccn2c(Nc3ccccc3F)c(-c3ccncn3)nc2c1` the pIC50 was 5.64.
For `Nc1nc(N)c2nc(C(=O)NCc3cccc(C(F)(F)F)c3)cnc2n1`, the pIC50 was 6.60 (luciferase).
For `CC1=CC(=O)C(C(C)C)=CC1=O`, the pIC50 was 3.55 (fluorescence; pH 7.4).
`C[C@H]1CN(c2n[nH]c3nc(N[C@H]4CC[C@H](NS(=O)(=O)CCC(F)(F)F)CC4)ncc23)CCO1` gave a pIC50 of under 4.00.
For `COc1ccc2c(Cc3ccccc3F)c3n(c(=O)c2c1OC)CCc1cc2c(cc1-3)OCO2`, the pIC50 was under 5.00.
`CCc1cc(/C(C)=N/OCc2ccc(C3CCCCC3)c(C(F)(F)F)c2)ccc1CN1CC(C(=O)O)C1` has a pIC50 of under 5.96 (human; liver microsomes; 20 min).
`Cc1coc([C@H]2C[C@H]3[C@@H](CF)SC(N)=N[C@@]3(c3ccc(F)cc3F)CO2)n1` has a pIC50 of under 4.52 (human; liver microsomes; pH 7.4).
For `Nc1nc(N)c2nc(CNc3ccc(C(=O)NCCc4ccccc4)cc3)cnc2n1`, the pIC50 was 4.98 (luciferase).
`COc1ccc2cc3[n+](cc2c1OC)CCc1cc2c(cc1-3)OCO2` has a pIC50 of 6.22.
`Cc1ccc2nc(-c3ccccc3)c(CNc3ccc(F)cc3)n2c1` has a pIC50 of 5.64.
For `N#C[C@H](C[C@@H]1CCCNC1=O)NC(=O)[C@H](CC1CC1)NC(=O)c1cc2cccc(Cl)c2[nH]1`, the pIC50 was 4.29 (human; liver microsomes).
